# Source: paper PMC5508980 (Molecular nutrition & food research, 2017)
# Legend:
# Format in all cases: biochemical
# Class I HDAC = experiment: HDAC activity assay, class I substrate, bovine heart tissue lysate; settings: 2 hours treatment
# Method in brief: (§1)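 Bovine heart lysate prepared in PBS pH 7.4 with 0.5% Triton X-100, 300 mM NaCl and protease/phosphatase inhibitors, then clarified; 30 µg protein/well in PBS. Test compound at semi-log increasing concentrations for 2 h, then class-specific AMC-acyl-lysine substrate (1 mM DMSO stock) for 2 h at 37 °C.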
# Class IIb HDAC = experiment: HDAC activity assay, class IIb substrate, bovine heart tissue lysate; settings: 2 hours treatment
# Method in brief: as §1
# recombinant HDAC1 = recombinant HDAC1 (Homo sapiens, UniProt Q13547); experiment: Recombinant HDAC activity assay
# recombinant HDAC10 = target: T1, recombinant HDAC10 (Homo sapiens, UniProt Q969S8); experiment: Recombinant HDAC activity assay; settings: recombinant protein incubated with 50 µM compound, 2 hrs
# T1 sequence (Q969S8 1-669): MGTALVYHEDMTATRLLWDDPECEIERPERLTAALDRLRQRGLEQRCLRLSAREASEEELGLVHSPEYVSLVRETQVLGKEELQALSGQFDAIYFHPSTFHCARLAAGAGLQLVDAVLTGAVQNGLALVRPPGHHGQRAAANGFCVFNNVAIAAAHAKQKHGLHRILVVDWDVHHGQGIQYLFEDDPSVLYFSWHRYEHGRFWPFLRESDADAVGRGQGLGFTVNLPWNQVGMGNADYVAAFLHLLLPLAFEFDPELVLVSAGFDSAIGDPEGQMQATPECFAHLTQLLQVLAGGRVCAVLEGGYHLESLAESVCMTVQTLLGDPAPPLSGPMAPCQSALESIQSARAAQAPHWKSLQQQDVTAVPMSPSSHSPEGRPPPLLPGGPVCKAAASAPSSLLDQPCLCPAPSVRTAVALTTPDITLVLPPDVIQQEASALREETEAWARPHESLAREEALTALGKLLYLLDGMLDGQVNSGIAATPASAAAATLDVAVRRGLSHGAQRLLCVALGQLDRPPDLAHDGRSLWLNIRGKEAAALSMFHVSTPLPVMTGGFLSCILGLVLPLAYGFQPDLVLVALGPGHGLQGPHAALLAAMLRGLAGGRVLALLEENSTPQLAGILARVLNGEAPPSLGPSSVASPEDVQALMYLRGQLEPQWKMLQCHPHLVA
# recombinant HDAC4 = recombinant HDAC4 (Homo sapiens, UniProt P56524); experiment: Recombinant HDAC activity assay; settings: recombinant protein incubated with 50 µM compound, 2 hrs
# recombinant HDAC6 = target: T2, recombinant HDAC6 (Homo sapiens, UniProt Q9UBN7); experiment: Recombinant HDAC activity assay; settings: recombinant protein incubated with 50 µM compound, 2 hrs
# T2 sequence (Q9UBN7 1-1215): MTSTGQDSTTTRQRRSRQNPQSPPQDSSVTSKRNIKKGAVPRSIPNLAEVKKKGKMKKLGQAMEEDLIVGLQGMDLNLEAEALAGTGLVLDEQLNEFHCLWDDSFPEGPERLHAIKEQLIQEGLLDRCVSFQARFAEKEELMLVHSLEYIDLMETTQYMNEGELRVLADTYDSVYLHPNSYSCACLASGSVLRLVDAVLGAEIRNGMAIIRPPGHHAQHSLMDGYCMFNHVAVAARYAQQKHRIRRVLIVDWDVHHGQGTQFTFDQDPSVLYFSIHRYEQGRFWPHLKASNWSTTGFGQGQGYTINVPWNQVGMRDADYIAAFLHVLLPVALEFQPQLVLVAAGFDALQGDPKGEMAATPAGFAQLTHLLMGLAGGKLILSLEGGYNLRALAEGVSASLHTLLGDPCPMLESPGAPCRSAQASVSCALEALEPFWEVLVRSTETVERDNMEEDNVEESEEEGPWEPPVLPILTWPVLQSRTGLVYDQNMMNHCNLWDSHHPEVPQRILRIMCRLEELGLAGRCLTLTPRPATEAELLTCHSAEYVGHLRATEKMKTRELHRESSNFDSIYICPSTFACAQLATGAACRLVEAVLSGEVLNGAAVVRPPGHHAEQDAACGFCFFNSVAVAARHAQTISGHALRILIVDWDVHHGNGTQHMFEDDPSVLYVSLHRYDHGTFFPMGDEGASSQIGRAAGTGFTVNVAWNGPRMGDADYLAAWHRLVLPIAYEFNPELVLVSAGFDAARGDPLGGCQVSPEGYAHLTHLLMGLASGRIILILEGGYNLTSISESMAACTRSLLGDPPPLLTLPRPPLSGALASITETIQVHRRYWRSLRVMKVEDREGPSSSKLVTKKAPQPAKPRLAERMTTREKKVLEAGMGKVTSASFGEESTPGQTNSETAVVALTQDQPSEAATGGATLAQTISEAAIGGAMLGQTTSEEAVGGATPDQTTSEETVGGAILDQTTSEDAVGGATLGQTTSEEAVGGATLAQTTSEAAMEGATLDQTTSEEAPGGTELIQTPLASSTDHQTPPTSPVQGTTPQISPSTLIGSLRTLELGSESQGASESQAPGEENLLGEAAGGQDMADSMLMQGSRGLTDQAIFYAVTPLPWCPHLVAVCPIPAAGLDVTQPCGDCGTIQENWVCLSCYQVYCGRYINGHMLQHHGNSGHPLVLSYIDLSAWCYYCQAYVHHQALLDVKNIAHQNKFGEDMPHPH
# recombinant HDAC5 = recombinant HDAC5 (Homo sapiens, UniProt Q9UQL6); experiment: Recombinant HDAC activity assay; settings: recombinant protein incubated with 50 µM compound, 2 hrs
# recombinant HDAC7 = target: T3, recombinant HDAC7 (Homo sapiens, UniProt Q8WUI4); experiment: Recombinant HDAC activity assay; settings: recombinant protein incubated with 50 µM compound, 2 hrs
# T3 sequence (Q8WUI4 1-952): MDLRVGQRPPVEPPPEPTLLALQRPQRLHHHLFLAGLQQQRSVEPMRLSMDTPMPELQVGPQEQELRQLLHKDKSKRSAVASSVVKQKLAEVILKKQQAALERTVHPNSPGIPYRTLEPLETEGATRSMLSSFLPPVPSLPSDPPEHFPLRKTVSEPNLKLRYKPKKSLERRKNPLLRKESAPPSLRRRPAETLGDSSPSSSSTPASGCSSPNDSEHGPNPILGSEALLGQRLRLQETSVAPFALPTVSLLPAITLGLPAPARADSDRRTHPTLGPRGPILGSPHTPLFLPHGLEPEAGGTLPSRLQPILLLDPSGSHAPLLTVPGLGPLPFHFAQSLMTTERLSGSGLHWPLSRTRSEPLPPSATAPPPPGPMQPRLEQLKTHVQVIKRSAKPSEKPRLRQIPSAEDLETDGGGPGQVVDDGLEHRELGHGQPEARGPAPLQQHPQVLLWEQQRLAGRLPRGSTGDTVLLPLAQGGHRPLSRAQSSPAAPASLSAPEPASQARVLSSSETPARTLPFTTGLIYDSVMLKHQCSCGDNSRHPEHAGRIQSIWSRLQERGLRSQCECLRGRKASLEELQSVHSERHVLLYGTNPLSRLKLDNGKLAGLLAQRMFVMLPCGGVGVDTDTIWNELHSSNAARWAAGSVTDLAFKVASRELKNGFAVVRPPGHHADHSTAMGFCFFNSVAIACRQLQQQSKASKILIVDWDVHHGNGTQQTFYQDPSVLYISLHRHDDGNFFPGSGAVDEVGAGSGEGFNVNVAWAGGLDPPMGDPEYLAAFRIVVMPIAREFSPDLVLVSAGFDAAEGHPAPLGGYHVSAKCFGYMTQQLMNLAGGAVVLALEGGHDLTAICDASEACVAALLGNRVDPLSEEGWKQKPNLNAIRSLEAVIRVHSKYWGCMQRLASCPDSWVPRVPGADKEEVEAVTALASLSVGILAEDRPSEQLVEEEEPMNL
# recombinant HDAC9 = recombinant HDAC9 (Homo sapiens, UniProt Q9UKV0); experiment: Recombinant HDAC activity assay; settings: recombinant protein incubated with 50 µM compound, 2 hrs
# recombinant HDAC8 = target: T4, recombinant HDAC8 (Homo sapiens, UniProt Q9BY41); experiment: Recombinant HDAC activity assay
# T4 sequence (Q9BY41 1-377): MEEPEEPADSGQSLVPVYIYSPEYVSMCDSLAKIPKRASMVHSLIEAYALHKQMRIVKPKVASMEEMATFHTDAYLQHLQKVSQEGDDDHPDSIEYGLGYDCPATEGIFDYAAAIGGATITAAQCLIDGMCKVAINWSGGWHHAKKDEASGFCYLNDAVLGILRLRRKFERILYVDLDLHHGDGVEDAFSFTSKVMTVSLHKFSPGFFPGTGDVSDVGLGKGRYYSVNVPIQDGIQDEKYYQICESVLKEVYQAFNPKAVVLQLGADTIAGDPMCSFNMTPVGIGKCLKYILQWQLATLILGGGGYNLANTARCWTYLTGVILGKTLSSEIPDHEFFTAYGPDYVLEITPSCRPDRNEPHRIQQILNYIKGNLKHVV
# recombinant HDAC3 = recombinant HDAC3 (Homo sapiens, UniProt O15379); experiment: Recombinant HDAC activity assay
# recombinant HDAC2 = recombinant HDAC2 (Homo sapiens, UniProt Q92769); experiment: Recombinant HDAC activity assay; settings: 2 h, read-out: % HDAC activity, Class I HDACs, 2
# [1] = recombinant protein incubated with 50 µM compound, 2 hrs
# Sequence of recombinant HDAC1 (Q13547 whole entry): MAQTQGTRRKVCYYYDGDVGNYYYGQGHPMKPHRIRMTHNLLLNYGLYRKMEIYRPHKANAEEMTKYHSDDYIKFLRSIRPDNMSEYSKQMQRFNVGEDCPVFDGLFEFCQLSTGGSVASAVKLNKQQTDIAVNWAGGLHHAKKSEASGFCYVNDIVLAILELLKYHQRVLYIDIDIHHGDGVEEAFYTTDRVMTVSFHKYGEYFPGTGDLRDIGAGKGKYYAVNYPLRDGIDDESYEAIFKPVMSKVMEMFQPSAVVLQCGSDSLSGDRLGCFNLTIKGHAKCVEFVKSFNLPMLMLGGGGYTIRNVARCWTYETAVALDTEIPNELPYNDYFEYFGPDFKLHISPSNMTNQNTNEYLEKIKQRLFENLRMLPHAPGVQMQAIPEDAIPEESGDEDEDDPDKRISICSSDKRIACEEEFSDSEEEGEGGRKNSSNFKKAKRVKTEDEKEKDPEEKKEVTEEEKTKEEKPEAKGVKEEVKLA
# Sequence of recombinant HDAC3 (O15379 whole entry): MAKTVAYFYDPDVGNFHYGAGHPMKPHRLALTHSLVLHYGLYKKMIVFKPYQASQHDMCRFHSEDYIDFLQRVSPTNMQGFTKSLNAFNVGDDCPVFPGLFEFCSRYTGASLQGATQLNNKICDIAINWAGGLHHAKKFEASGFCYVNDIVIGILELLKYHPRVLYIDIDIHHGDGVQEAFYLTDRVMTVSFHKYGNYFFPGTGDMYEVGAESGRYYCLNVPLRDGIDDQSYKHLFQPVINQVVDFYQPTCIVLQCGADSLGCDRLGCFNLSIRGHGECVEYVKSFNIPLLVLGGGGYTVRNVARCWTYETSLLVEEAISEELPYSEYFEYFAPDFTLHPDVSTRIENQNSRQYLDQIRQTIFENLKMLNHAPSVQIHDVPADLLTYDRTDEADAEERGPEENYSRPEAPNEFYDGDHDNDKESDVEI
# Sequence of recombinant HDAC3 (Q9Y618 395-489 partner limits assumed): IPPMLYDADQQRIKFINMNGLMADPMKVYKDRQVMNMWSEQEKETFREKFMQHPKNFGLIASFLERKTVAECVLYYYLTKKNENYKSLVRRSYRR
# Sequence of recombinant HDAC2 (Q92769 whole entry): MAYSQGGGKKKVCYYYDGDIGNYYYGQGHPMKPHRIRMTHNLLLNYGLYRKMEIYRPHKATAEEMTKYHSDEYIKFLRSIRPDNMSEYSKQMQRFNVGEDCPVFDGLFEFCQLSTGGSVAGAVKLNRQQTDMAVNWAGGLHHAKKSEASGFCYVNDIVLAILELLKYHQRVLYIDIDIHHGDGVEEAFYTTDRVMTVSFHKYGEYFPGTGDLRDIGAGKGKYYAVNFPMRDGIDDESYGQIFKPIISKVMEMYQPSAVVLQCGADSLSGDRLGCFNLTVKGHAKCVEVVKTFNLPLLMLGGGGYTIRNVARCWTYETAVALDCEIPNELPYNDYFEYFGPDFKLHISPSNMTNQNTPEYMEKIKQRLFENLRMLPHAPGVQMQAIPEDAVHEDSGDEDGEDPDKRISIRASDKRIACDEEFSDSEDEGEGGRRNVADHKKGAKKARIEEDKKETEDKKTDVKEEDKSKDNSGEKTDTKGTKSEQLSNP
# Sequence of recombinant HDAC9 (Q9UKV0 whole entry): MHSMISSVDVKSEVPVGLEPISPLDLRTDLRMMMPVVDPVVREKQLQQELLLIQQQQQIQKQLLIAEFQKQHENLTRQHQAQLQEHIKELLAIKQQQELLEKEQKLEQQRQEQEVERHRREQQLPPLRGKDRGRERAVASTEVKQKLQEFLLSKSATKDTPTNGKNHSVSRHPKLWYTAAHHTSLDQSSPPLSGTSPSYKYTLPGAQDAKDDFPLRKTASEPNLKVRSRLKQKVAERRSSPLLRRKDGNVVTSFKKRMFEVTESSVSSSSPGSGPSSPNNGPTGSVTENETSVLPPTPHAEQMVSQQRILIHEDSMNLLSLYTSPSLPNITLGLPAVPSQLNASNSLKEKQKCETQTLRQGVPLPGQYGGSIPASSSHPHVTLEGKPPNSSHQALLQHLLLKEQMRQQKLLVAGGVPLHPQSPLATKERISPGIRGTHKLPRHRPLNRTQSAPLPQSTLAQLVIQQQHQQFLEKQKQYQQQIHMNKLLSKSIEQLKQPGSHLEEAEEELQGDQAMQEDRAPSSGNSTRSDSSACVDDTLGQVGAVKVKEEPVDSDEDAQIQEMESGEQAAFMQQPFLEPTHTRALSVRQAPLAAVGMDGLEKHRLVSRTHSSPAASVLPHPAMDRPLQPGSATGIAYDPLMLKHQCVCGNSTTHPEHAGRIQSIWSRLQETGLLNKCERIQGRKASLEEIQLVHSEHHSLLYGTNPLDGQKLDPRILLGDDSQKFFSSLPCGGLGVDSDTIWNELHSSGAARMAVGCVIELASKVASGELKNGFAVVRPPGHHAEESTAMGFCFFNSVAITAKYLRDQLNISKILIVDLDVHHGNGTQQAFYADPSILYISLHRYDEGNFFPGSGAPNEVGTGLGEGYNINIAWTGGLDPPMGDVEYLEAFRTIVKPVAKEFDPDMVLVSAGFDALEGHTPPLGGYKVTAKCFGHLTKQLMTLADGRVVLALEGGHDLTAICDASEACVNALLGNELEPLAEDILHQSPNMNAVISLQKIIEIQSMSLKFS
# Sequence of recombinant HDAC4 (P56524 whole entry): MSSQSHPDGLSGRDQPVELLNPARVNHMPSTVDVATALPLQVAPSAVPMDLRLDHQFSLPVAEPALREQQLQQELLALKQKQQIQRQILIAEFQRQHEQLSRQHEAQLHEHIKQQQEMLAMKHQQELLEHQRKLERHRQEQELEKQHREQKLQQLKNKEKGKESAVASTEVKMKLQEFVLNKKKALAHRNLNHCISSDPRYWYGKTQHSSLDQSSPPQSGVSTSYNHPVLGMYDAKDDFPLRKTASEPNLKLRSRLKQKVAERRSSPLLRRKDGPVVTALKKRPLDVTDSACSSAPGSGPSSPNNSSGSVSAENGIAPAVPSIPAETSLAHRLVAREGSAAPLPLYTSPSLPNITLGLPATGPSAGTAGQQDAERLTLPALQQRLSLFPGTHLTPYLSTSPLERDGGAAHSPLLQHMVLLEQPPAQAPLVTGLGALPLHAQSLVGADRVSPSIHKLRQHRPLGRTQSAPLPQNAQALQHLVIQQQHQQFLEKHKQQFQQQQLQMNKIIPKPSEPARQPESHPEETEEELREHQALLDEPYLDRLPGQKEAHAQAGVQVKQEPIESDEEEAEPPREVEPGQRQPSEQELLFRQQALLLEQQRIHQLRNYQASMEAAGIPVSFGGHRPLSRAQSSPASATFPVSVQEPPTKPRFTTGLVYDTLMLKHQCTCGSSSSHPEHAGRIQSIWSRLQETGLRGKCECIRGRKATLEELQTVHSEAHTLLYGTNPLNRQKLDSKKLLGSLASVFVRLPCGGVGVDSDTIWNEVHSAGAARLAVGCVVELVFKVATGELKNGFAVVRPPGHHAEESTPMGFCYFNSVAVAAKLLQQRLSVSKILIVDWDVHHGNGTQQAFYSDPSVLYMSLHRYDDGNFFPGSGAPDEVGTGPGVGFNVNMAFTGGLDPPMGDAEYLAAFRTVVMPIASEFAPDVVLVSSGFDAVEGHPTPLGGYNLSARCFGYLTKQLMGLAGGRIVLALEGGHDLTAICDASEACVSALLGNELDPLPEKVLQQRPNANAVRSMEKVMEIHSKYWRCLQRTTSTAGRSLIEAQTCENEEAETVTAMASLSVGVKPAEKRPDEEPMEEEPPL
# Sequence of recombinant HDAC5 (Q9UQL6 whole entry): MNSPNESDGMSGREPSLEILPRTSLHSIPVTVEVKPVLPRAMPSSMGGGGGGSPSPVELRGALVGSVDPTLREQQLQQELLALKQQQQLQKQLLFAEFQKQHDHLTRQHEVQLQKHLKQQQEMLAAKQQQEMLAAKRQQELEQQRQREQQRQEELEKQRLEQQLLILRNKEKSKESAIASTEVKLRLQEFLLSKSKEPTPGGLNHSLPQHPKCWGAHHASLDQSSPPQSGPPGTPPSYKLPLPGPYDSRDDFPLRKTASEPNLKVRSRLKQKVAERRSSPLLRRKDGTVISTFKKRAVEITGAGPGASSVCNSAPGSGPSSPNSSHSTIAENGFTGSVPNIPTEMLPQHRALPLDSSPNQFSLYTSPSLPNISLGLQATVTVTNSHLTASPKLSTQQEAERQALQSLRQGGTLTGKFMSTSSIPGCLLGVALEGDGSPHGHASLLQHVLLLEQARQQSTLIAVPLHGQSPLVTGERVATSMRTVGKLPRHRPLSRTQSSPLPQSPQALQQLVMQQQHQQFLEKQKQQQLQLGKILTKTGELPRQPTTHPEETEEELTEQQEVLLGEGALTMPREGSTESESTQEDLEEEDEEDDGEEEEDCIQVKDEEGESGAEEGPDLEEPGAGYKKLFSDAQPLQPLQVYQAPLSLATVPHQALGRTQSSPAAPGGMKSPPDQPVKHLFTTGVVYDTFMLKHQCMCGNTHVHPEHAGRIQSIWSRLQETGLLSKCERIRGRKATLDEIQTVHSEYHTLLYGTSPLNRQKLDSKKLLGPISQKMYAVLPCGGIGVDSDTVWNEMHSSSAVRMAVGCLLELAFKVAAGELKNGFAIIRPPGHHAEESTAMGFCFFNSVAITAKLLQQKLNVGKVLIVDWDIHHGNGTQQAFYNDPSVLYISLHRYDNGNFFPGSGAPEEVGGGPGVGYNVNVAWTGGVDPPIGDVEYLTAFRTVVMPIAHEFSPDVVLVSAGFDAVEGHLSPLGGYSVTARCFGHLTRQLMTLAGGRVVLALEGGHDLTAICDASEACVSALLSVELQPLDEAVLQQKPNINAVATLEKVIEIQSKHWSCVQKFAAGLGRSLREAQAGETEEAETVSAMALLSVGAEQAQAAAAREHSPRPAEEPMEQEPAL
compound,measurement,setting,value
"Nc1ccccc1NC(=O)c1ccc(CNc2nccc(-c3cccnc3)n2)cc1 [MGCD, MGCD0103, reference compound]","class I HDAC activity, effect in words",Class I HDAC,only inhibited class I HDAC activity
"CN1CCc2c(c3ccccc3n2Cc2ccc(C(=O)NO)cc2)C1 [TubA, Tubastatin A, reference compound]","class IIb HDAC activity, effect in words",Class IIb HDAC,only inhibited class IIb HDAC activity
Myricitrin,"% HDAC activity, Class I HDACs, 1",recombinant HDAC1; [1],75.1%
same,"% HDAC activity, Class IIb HDACs, 10",recombinant HDAC10,67.0%
same,"% HDAC activity, Class IIa HDACs, 4",recombinant HDAC4,93.5%
same,"% HDAC activity, Class IIb HDACs, 6",recombinant HDAC6,87.2%
same,"% HDAC activity, Class IIa HDACs, 5",recombinant HDAC5,68.3%
same,"% HDAC activity, Class IIa HDACs, 7",recombinant HDAC7,-
same,"% HDAC activity, Class IIa HDACs, 9",recombinant HDAC9,69.3%
same,"% HDAC activity, Class I HDACs, 8",recombinant HDAC8; [1],65.4%
same,"% HDAC activity, Class I HDACs, 3",recombinant HDAC3; [1],67.7%
O=c1cc(-c2ccc(O)cc2)oc2cc(O)cc(O)c12 [Apigenin],remaining activity at 50 µM,"recombinant HDAC1; 2 h, read-out: % HDAC activity, Class I HDACs, 1",76.4%
same,remaining activity at 50 µM,recombinant HDAC2,90.4%
same,"class I HDAC activity, effect in words",Class I HDAC,only inhibit class I HDAC activity
same,"% HDAC activity, Class IIa HDACs, 7",recombinant HDAC7,-
same,remaining activity at 50 µM,"recombinant HDAC8; 2 h, read-out: % HDAC activity, Class I HDACs, 8",76.5%
same,remaining activity at 50 µM,"recombinant HDAC3; 2 h, read-out: % HDAC activity, Class I HDACs, 3",72.7%
